Test results taken from ChEMBL document CHEMBL3813625, “Discovery of a Novel, Orally Efficacious Liver X Receptor (LXR) β Agonist” (J Med Chem, 2016).

Tests used:
[1] = Half life in rat liver microsomes; format: ADME
[2] = Half life in mouse liver microsomes; format: ADME
[3] = molecular target: T1, Nuclear receptor ROR-alpha (Homo sapiens, UniProt P35398); experiment: Inhibition of RORalpha receptor (unknown origin)
T1 sequence (P35398 whole entry): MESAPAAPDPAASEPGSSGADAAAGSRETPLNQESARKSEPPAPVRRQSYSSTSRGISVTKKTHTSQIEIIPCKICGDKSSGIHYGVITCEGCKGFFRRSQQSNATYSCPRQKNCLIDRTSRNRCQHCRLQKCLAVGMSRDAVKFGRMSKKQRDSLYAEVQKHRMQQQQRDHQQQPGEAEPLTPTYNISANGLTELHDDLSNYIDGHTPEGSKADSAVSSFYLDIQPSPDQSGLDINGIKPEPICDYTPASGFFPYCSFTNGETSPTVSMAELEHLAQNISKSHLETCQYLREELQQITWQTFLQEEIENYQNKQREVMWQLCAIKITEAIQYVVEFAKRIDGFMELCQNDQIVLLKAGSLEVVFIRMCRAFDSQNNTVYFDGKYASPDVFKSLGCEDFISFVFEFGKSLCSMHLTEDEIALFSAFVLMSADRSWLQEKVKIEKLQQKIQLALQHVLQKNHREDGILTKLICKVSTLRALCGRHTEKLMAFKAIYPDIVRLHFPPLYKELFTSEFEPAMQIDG

[4] = Half life in human liver microsomes; format: ADME
[5] = Half life in cynomolgus monkey liver microsomes; format: ADME, Macaca fascicularis
[6] = molecular target: T2, Retinoid X receptor (Homo sapiens, UniProt P28702+P48443+P19793); experiment: Inhibition of RXR (unknown origin); format: protein assay
T2 sequence (P28702 whole entry): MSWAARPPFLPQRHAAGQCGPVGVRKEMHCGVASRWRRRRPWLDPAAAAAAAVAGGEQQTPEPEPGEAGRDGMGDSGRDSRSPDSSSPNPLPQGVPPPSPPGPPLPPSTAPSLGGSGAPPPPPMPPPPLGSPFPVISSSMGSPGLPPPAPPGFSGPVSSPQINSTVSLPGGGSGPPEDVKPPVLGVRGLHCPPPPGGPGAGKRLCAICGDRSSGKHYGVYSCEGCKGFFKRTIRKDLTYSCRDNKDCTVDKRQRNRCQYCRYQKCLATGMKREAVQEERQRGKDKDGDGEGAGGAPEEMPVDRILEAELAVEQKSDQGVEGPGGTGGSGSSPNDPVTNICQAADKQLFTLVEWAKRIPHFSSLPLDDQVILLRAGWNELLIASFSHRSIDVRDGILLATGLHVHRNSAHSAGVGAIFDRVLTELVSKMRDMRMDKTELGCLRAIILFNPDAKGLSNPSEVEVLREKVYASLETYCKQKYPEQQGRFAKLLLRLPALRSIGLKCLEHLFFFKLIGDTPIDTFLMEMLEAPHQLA
T2 sequence (P48443 whole entry): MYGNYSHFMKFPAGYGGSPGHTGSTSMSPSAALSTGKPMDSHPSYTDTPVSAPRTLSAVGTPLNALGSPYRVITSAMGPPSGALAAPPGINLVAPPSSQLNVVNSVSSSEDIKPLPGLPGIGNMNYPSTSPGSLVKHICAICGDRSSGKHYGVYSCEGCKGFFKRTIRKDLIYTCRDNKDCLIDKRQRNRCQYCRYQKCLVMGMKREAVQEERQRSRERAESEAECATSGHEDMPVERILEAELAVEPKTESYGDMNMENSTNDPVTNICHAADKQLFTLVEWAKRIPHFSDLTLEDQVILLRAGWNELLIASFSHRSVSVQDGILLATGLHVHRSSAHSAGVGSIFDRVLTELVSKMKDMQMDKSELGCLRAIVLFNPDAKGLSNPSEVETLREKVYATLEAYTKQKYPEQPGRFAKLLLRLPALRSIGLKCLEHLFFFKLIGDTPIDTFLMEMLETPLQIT
T2 sequence (P19793 whole entry): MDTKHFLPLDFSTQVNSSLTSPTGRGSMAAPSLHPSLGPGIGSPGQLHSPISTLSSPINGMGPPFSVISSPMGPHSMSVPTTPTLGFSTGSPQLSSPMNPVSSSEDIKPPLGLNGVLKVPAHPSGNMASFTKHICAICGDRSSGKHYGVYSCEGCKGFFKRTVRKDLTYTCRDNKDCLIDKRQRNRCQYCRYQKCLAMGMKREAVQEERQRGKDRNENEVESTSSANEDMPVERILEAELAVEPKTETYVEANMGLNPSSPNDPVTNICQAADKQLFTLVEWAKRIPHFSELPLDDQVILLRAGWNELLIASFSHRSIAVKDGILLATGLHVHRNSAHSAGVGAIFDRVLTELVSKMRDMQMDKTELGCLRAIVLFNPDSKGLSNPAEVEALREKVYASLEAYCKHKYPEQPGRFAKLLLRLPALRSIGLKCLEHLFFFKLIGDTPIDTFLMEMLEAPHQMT

[7] = molecular target: T3, Nuclear receptor subfamily 1 group I member 2 (Homo sapiens, UniProt O75469); experiment: Inhibition of PXR (unknown origin)
T3 sequence (O75469 whole entry): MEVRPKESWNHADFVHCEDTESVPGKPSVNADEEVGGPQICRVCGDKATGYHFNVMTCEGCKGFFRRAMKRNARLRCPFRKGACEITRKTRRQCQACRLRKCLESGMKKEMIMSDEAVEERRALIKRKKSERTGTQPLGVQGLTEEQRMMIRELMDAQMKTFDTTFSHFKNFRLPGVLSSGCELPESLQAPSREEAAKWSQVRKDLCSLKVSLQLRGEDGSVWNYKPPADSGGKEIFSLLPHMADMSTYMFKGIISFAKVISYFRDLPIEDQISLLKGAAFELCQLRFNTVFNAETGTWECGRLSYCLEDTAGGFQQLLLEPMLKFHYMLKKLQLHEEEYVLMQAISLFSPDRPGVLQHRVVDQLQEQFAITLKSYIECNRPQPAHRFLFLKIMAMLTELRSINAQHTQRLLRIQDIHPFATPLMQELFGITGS

[8] = molecular target: T4, Mineralocorticoid receptor (Homo sapiens, UniProt P08235); experiment: Inhibition of Mineralocorticoid receptor (unknown origin)
T4 sequence (P08235 whole entry): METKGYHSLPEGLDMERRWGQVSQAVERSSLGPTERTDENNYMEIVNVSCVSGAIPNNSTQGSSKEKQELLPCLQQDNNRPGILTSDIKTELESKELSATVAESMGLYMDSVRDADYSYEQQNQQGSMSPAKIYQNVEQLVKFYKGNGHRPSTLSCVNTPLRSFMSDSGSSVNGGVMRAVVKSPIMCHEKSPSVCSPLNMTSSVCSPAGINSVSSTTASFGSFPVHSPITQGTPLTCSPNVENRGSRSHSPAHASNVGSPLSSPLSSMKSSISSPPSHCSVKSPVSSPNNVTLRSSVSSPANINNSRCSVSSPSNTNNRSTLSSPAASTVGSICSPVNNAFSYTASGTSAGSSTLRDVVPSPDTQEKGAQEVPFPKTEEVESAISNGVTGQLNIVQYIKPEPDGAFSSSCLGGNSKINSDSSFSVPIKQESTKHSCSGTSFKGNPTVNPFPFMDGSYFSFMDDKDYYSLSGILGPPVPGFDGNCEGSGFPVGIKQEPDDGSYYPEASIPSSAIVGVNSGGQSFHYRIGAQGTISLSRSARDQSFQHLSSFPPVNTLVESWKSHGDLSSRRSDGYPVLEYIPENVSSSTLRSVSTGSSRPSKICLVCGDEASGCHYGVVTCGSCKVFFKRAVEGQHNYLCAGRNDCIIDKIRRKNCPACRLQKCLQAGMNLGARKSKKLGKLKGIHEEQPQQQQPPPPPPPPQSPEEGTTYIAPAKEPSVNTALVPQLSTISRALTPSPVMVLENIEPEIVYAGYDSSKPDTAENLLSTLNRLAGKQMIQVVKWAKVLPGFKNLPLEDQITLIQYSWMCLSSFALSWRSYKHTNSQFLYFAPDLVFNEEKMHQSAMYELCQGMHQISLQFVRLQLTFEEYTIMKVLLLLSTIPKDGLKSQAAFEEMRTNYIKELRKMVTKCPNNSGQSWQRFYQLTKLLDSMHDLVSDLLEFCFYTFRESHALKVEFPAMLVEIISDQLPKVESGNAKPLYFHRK

[9] = molecular target: T5, Oxysterols receptor LXR-beta (Homo sapiens, UniProt P55055); experiment: Agonist activity at human LXRbeta ligand binding domain(155 to 460 residues) transfected in HEK293 cells after 16 hrs by Gal4-luciferase reporter gene assay; format: cell-based
T5 sequence (P55055 whole entry): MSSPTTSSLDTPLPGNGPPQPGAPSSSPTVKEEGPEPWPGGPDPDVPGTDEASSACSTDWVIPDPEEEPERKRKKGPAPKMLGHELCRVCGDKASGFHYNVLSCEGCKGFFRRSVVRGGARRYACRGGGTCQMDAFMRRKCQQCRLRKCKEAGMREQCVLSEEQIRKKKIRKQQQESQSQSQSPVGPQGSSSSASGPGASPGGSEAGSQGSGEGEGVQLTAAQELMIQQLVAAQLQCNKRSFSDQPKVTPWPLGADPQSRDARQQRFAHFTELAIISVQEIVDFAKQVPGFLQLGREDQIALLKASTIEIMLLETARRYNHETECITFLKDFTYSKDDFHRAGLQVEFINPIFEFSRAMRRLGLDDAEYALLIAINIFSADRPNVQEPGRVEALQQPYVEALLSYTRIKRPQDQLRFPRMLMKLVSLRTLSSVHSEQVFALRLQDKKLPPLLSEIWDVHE

[10] = molecular target: T6, Oxysterols receptor LXR-alpha (Homo sapiens, UniProt Q13133); experiment: Agonist activity at human LXRalpha ligand binding domain(167 to 447 residues) transfected in HEK293 cells after 16 hrs by Gal4-luciferase reporter gene assay; format: cell-based
T6 sequence (Q13133 whole entry): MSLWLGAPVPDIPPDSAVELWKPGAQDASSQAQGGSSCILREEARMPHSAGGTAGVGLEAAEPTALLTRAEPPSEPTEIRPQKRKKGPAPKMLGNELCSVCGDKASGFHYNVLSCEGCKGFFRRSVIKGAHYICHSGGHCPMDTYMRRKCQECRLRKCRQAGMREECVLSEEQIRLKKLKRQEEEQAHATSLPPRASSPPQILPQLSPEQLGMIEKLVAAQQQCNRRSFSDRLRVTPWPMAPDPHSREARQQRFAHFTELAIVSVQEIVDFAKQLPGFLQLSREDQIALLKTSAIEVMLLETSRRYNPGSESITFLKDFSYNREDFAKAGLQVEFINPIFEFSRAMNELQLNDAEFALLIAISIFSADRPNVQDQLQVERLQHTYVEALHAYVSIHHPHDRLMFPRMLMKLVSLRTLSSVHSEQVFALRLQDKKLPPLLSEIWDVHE

[11] = molecular target: T6, Oxysterols receptor LXR-alpha; experiment: Agonist activity at human LXRalpha by Gal4 assay
Method in brief: (§1)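 Cells were co-transfected with pG5-luc reporter and a Gal4 fusion of the ligand-binding domain (pGal4-LXRα LBD for α, pGal4-LXRβ LBD for β). Twenty hours after transfection, cells were treated with compound for 16 h. Agonist activity was read as luciferase signal and EC50 derived. Values are the average of at least two independent determinations.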

[12] = molecular target: T5, Oxysterols receptor LXR-beta; experiment: Agonist activity at human LXRbeta by Gal4 assay; method in brief: as §1
[13] = molecular target: T5, Oxysterols receptor LXR-beta; experiment: Binding to human LXRbeta
[14] = molecular target: T6, Oxysterols receptor LXR-alpha; experiment: Binding affinity to human LXRalpha
[15] = molecular target: T6, Oxysterols receptor LXR-alpha; experiment: Agonist activity at human LXRalpha coexpressed in African green monkey CV1 cells by Gal4 responsive reporter gene assay; format: cell-based, CV-1
[16] = molecular target: T5, Oxysterols receptor LXR-beta; experiment: Agonist activity at human LXRbeta coexpressed in African green monkey CV1 cells by Gal4 responsive reporter gene assay; format: cell-based, CV-1

SMILES: CC(C)[C@H]1CN(c2ccc(CO)c(S(C)(=O)=O)c2)CCN1c1ncc(CO)c(C(F)(F)F)n1
- half-life [1]: 25 min

SMILES: CC(C)[C@@H]1CN(c2ccc(F)c(S(C)(=O)=O)c2)CCN1c1nccc(C(F)(F)F)n1
- half-life [1]: 5 min
- half-life [2]: 11 min

SMILES: CC(C)[C@@H]1CN(c2ccc(CO)c(S(C)(=O)=O)c2)CCN1c1ncc(CO)c(C(F)(F)F)n1
- IC50 [3]: > 10000 nM
- half-life [1]: 70 min
- half-life [4]: 43 min
- half-life [5]: 10 min
- half-life [2]: 40 min
- IC50 [6]: > 10000 nM
- IC50 [7]: > 10000 nM
- IC50 [8]: > 10000 nM

SMILES: CC(C)[C@@H]1CN(c2ccc(F)c(S(C)(=O)=O)c2)CCN1c1ncc(C(C)(C)O)c(C(F)(F)F)n1
- half-life [1]: 51 min
- half-life [4]: 56 min
- half-life [2]: 72 min

SMILES: CC(C)[C@@H]1CN(c2ccc(F)c(S(C)(=O)=O)c2)CCN1c1ncc(Cl)c(C(F)(F)F)n1
- half-life [1]: 42 min
- half-life [4]: 19 min

SMILES: CC(C)[C@@H]1CN(c2ccc(F)c(S(C)(=O)=O)c2)CCN1c1ncc(CO)c(C(F)(F)F)n1
- half-life [1]: 36 min
- half-life [4]: 22 min
- half-life [2]: 38 min

SMILES: CC(C)[C@@H]1CN(c2cccc(S(C)(=O)=O)c2)CCN1c1nccc(C(F)(F)F)n1
- half-life [1]: 11 min
- half-life [2]: 8 min

SMILES: FC(F)(F)c1ccc(CN2CCN(c3ccccc3)CC2c2ccccc2)cn1 (stereo unspecified)
- EC50 [9]: > 20000 nM
- EC50 [10]: > 20000 nM

SMILES: O=C(O)Cc1cccc(OCCCN(Cc2cccc(C(F)(F)F)c2Cl)CC(c2ccccc2)c2ccccc2)c1
- EC50 [11]: 1130 nM
- EC50 [12]: 390 nM
- EC50 [13]: 5 nM
- EC50 [14]: 22 nM

SMILES: C[C@H](CC[C@@H]1OC1(C)C)[C@H]1CC[C@H]2[C@@H]3CC=C4C[C@@H](O)CC[C@]4(C)[C@H]3CC[C@]12C [24(S),25-EPOXYCHOLESTEROL]
- EC50 [13]: > 20000 nM
- EC50 [15]: 117 nM
- EC50 [14]: > 20000 nM
- EC50 [16]: 168 nM
